# Only some compounds are listed: those with a hit (about 0.77% of all), similar ones and a draw of the others.
# mIAP act: mouse IAP activation; actives 0.24% (n = 330,000); activation factor at 10 µM; muIAP, CDP-Star luminescence, 30 min; active compounds read high; 1 = vehicle-only enzyme signal, 0 = enzyme-free wells;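 active means activation factor of at least 2 at 20 µM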
#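 Assay system: mouse IAP enzyme; reagent: chemiluminescent substrate CDP-Star; dosing: test compounds delivered from DMSO solution; schedule: 30 min at room temperature; measured by: luminescence from enzymatic CDP-Star hydrolysis; controls: DMSO-only wells and no-enzyme negative control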
# mIAP inh: blocks mouse intestinal alkaline phosphatase; purified mouse IAP, CDP-Star luminescence, 30 min; inhibition, % at 10 µM; actives 0.2% (n = 330,000); AID 2806;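 active means inhibition of at least 40% at 10 µM in the primary screen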
# hIAP act: increases human intestinal alkaline phosphatase activity. purified human IAP, CDP-Star luminescence, 30 min; active compounds read high; 1 = vehicle-only enzyme, 0 = enzyme-free background. activation factor at 10 µM. actives 0.16% (n = 330,000). AID 2524;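 active means activation factor of the enzyme at least 2-fold when tested at 20 µM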
# Target sequence (P09923 whole entry, looked up): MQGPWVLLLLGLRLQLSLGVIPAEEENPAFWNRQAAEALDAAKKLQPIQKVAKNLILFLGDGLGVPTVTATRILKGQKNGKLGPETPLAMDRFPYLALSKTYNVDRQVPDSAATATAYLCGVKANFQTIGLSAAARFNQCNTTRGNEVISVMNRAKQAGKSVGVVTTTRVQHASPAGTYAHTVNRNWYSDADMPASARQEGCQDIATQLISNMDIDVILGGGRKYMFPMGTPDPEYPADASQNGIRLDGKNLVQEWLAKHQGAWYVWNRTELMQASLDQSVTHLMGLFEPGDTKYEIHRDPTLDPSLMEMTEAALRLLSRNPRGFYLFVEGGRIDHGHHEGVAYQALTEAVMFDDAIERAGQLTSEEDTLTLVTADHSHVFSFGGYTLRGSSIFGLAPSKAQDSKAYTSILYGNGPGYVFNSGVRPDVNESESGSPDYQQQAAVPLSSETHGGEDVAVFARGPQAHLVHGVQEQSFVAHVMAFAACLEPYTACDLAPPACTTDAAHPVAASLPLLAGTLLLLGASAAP
# bIAP inh: blocks bovine intestinal alkaline phosphatase activity; purified bovine IAP, CDP-star luminescence, 30 min; inhibition, % at 20 µM; 190,000 tested, under 10 active; AID 1019;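 active means over 50% inhibition of intestinal alkaline phosphatase at 20 µM in the single-dose screen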
#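 Incubation: 30 min reaction at room temperature / Material: purified bovine intestinal alkaline phosphatase (IAP) enzyme / Input: enzyme at 1/65,000,000 dilution / Dosing: 20 µM single dose / Signal: CDP-star luminescence signal / Reagent: CDP-star chemiluminescent phosphatase substrate, 30 µM final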
# bIAP act: intestinal alkaline phosphatase (bovine) activation | purified bovine IAP, CDP-star luminescence, 30 min; active compounds read high; fold of DMSO-control signal, blank-subtracted | activation factor at 20 µM | actives 0.17% (n = 200,000);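 active means activation factor of 2 or more at 20 µM, a signal rise over negative controls twice the positive control's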
# hIAP block: human IAP inhibition; P09923; purified IAP, CDP-Star luminescence, 30 min; inhibition, % at 10 µM; actives 0.12% (n = 330,000); AID 2544;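 active means inhibition reaching a set limit with compound at 10 µM in the primary screen, cut at about 35% in these data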
# mIAP inh conf: mouse IAP inhibition confirmation. shares compounds with mIAP inh. purified mouse IAP, CDP-Star luminescence, 30 min. inhibition, % at 10 µM. actives 4.7% (n = 11,000). AID 434971;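 active means inhibition of at least 40% at 10 µM in either of the two replicates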
# Hits are given with their value; – = inactive; · = no result given.
SMILES,mIAP act,mIAP inh,hIAP act,bIAP inh,bIAP act,hIAP block,mIAP inh conf
CCOc1ccc(N2CSC3=C(C#N)C(c4ccco4)CC(=O)N3C2)cc1 (configuration not stated),–,74,–,–,–,–,81
C[C@@H]1CN(C(=O)c2ccc(OC3CCN(S(=O)(=O)N(C)C)CC3)cc2)C[C@H](C)O1,–,–,–,·,·,–,·
CSCC[C@H](NC(=O)C1CCN(S(=O)(=O)c2ccc(C)cc2C)CC1)c1nc2ccccc2[nH]1,2.6,–,–,·,·,–,–
NS(=O)(=O)c1ccc(CCNC(=O)CNC(=O)c2ccc(Br)o2)cc1,–,–,–,·,·,–,·
CS/C(N)=N/S(=O)(=O)c1ccc(NC(C)=O)cc1,–,–,–,·,·,–,·
CCCCNC(=O)Nc1ccc2c(c1)N(C)C(=O)c1ccccc1S2,2.7,–,–,·,·,–,–
C[C@@H]1CN([C@@H](C)CO)C(=O)c2cccc(NC(=O)Nc3ccc(F)cc3)c2O[C@@H]1CN(C)Cc1ccc(Oc2ccccc2)cc1,4.33,–,–,·,·,–,–
Cc1nc2cc(-c3ccsc3-n3c(C)ccc3C)[nH]n2c(=O)c1Cl,–,63,–,–,–,–,78
CC1(C)Cc2c(sc3[nH]c(=S)n(Cc4ccco4)c(=O)c23)CO1,–,–,–,–,–,–,·
Cc1cc(-c2nnnn2-c2ccc(F)cc2)no1,–,–,–,·,·,–,·
O=C(N/N=C/c1ccc([N+](=O)[O-])o1)c1cc2ccccc2o1,–,40.0,–,·,·,–,58.9
Cc1ccc(NC(=O)CCNS(=O)(=O)c2ccc3[nH]c(=O)oc3c2)c(Cl)c1,–,58.7,–,·,·,–,62.2
O=C(c1cccc(C(F)(F)F)c1)C1CCCN(C(=O)CN2CCOC2=O)C1 (configuration not stated),–,–,–,·,·,–,·
C=CCc1cc(Cl)ccc1OC(=O)Nc1cccc(Cl)c1,3,–,–,·,·,–,–
CC(=O)Nc1ccc(S(=O)(=O)/N=C2/NC(=O)/C(=C\c3ccco3)S2)cc1,–,45.7,–,–,–,–,48.8
Cc1ccc(C(O)Cn2nc(C)cc2C)cc1 (configuration not stated),–,–,–,·,·,–,·
CCn1c(C)nc2cc(C(=O)N/N=C/c3ccccc3)ccc21,–,–,–,–,–,–,·
CN(c1cccc(NC(=O)Nc2cccc(Cl)c2)c1)S(C)(=O)=O,3.7,–,–,–,–,–,–
O=C(CNc1ccc(F)cc1Cl)Nc1cccc(S(=O)(=O)N2CCCCC2)c1,–,–,–,·,·,–,·
CCOC(=O)c1c(NC(=O)C2CCCCC2)sc2c1CCN(C(C)C)C2,–,–,–,·,·,–,·
COc1ccc(C(=O)NCCCn2ccnc2)cc1,–,–,–,–,–,–,·
Cc1ccc(C)c(NS(=O)(=O)c2ccc3[nH]c(=O)oc3c2)c1,–,84,–,–,–,–,89
C/C(=N\NC(=O)CC#N)c1cc2ccc(O)cc2oc1=O,–,43.3,–,–,–,–,48.0
C[C@H](CO)N1C[C@H](C)[C@@H](CN(C)S(=O)(=O)c2ccccc2)Oc2ccc(NC(=O)Nc3ccccc3)cc2C1=O,3.2,–,–,·,·,–,–
O=[N+]([O-])c1ccccc1N/N=C1\CC2CC=CC12 (configuration not stated),–,–,–,–,–,–,·
SMILES,mIAP act,mIAP inh,hIAP act,bIAP inh,bIAP act,hIAP block,mIAP inh conf
O=C1/C(=C\c2ccco2)SC(=S)N1C1CCS(=O)(=O)C1 (configuration not stated),–,63.6,–,·,·,–,70.9
COc1ccc(C(CNC(=O)C(CC(C)C)NS(=O)(=O)c2ccc(C)cc2)N2CCOCC2)cc1 (configuration not stated),–,–,–,·,·,–,·
Cc1cc(-c2csc(NC(=O)c3ccc(=O)[nH]c3)n2)c(C)n1Cc1ccco1,–,48,–,·,·,–,65
NC(=O)c1sc2nc(-c3ccco3)ccc2c1N,–,44,–,–,–,–,52
O=C(CCNS(=O)(=O)c1ccc2[nH]c(=O)oc2c1)Nc1ccccc1,–,41.1,–,·,·,–,54.5
Cc1cc2cccc(C)c2nc1SCC(=O)NNC(=O)c1ccco1,–,–,–,–,–,–,·
CC(C)(C)c1ccc(NC(=O)NC2CCCc3ccccc32)cc1 (configuration not stated),6.2,–,–,·,·,–,–
CCN(C(=O)C(C)N1C(=O)/C(=C/c2ccco2)SC1=S)C1CCS(=O)(=O)C1 (configuration not stated),–,50.9,–,·,·,–,69.8
CCCCC1=C(C(=O)OCC)C(C(=O)OCC)Oc2ccccc21 (configuration not stated),–,–,·,·,·,·,·
C=CCOc1ccc(C(=O)n2cc(C(=O)OC)c3ccccc32)cc1,–,–,–,·,·,–,·
C[C@@H]1CN([C@H](C)CO)C(=O)c2cc(NC(=O)Nc3cccc4ccccc34)ccc2O[C@H]1CN(C)Cc1ccc(C(F)(F)F)cc1,3.31,–,–,·,·,–,–
COC(=O)Nc1ccc(S(=O)(=O)Nc2ccc(C)cc2)cc1,·,·,·,–,–,·,·
C=C1N(c2cccc(Cl)c2)C(=O)OC1(C)C,–,–,–,–,–,–,·
Oc1cccc(/C=N/Nc2nn3cnnc3c3ccccc23)c1,–,–,–,·,·,–,·
CC(NC(=S)NCc1ccc(F)cc1)C12CC3CC(CC(C3)C1)C2 (configuration not stated),4.08,–,–,–,–,–,–
Cc1ccc2oc(C(=O)Nc3nnc(C)s3)c(C)c2c1,–,–,–,–,–,–,·
Cc1ccc(NC(=O)c2nc[nH]c2C(=O)NCCCNC(=O)c2[nH]cnc2C(=O)Nc2ccc(C)cc2)cc1,–,–,–,·,·,–,·
CCOc1ccc(NS(=O)(=O)c2cccc(C(=O)NCC3(N(C)C)CCCCC3)c2)cc1,–,–,–,·,·,–,·
O=C(Nc1cccc(Cl)c1)Nc1nc(-c2ccccc2)cs1,2.8,–,–,·,–,–,–
NS(=O)(=O)c1ccc(-c2ccc(/C=C3\SC(=S)N(C4CCS(=O)(=O)C4)C3=O)o2)cc1 (configuration not stated),–,80.2,–,·,·,–,87.4
N#CC1=C(N)SC(N)=C(C#N)C1c1ccoc1,–,77,–,–,–,–,76
CCN(CC)S(=O)(=O)c1ccc(NC(=O)Nc2cccc(C(F)(F)F)c2)cc1,2.8,–,–,–,–,–,–
Cc1ccc(C)c(CN2CCC(CNC(=O)Nc3ccc(Cl)cc3)CC2)c1,2.7,–,–,·,·,–,–
O=C(Nc1ccc2c(c1)N(Cc1ccccc1)C(=O)c1ccccc1S2)NC1CC1,2.74,–,–,–,–,–,–
CC(C)NC(=O)N(C)C[C@H]1Oc2ccc(NC(=O)Nc3ccc4c(c3)OCO4)cc2C(=O)N([C@H](C)CO)C[C@@H]1C,–,–,–,·,·,–,·
O=C(NCC(=O)N1CCCC(C(F)(F)F)C1)c1ccco1 (configuration not stated),–,–,–,·,·,–,·
Cc1ccc(OCc2ccc(Br)cc2)c([N+](=O)[O-])n1,–,–,–,–,–,–,·
Cc1ccc(NC(=O)Nc2cccc3ccccc23)cc1,–,–,–,·,·,–,·
COc1ccc(NC(=O)NC(C)c2ccc3c(c2)OCO3)cc1OC (configuration not stated),–,–,–,·,·,–,·

# Assay outcomes (PubChem)
